Compound activity: PubChem BioAssay, Broad Institute
Rows were chosen to be rich in hits. Some 5.8% of all compounds tested hit in one or more screens of this group.
GASC1 inh: inhibitors of GASC-1 (KDM4C) histone demethylase, primary screen, biochemical, single concentration HTS | Lysine-specific demethylase 4C (Homo sapiens), Q9H3R0 | GST-KDM4C 2-372, H3K9me3 peptide, LANCE TR-FRET | inhibition, % at 12.5 µM | 0.15% of 96,000 active | AID 720574, 2013;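 active = mean replicate inhibition above about 25%, with at least 55% of replicates also reaching it, limit read from the data, passing the limit was not always enough; inconclusive = only one of those two conditions met; inactive = neither condition met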
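Compound: one test concentration per compound; Material: GST-GASC-1 enzyme fragment 2-372; Amount: GASC-1 enzyme at 10 nM final in reaction; Also added: H3K9me3 peptide substrate, Fe(II), 2-oxoglutarate; Technique: LANCE TR-FRET; Times: 30 min demethylation and 1 h detection at room temperature.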
Tcruzi prolif: T. cruzi intracellular proliferation inhibitors, primary screen, cell-based, beta-gal Tulahuen parasites, NIH3T3 host, luminescence. T. cruzi beta-gal in NIH3T3, GalScreen luminescence, 90 h. inhibition, % at 8.34 µM. 5.9% of 77,000 active;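 active = mean inhibition above about 93%, with at least 55% of replicates each passing it, limit read from the data, passing the limit was not always enough; inconclusive = only one of those two conditions holds; inactive = neither condition holds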
IDH1 mut inh: inhibitors of IDH1 R132H reductase, primary screen, biochemical, plate reader, single point | diaphorase/resazurin fluorescence, 60 min | 0.18% of 70,000 active | inhibition, % at 10 µM | AID 624101, 2012 | Isocitrate dehydrogenase [NADP] cytoplasmic (Homo sapiens), O75874; in the data active = inhibition above about 34%; inconclusive = no clear call, values can overlap the other calls; inactive = below about 11%
Target sequence (O75874 whole entry R132H): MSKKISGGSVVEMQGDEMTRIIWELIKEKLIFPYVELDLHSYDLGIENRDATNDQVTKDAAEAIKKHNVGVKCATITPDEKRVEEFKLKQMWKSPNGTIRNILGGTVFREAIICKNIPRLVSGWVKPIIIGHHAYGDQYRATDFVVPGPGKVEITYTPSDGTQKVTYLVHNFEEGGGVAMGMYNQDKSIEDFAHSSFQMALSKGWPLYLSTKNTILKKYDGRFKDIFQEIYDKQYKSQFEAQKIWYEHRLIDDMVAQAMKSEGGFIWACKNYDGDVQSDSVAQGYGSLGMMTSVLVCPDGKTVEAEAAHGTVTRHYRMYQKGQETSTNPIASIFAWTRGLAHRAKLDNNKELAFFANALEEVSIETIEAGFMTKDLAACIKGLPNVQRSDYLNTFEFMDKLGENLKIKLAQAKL
Pf Dd2 growth: P. falciparum Dd2 growth inhibitors, primary screen, SYBR Green fluorescence, single dose replicates; 72 h; hits give low values; activity change, % at 10 µM; 2.3% of 94,000 active; AID 1159554, 2015; in the data active = activity change below about -80%; inconclusive = no clear call, values can overlap the other calls
Hits are given with their value; - = inactive; ? = inconclusive; . = not tested or not shown.

SMILES	GASC1 inh	Tcruzi prolif	IDH1 mut inh	Pf Dd2 growth
C[C@@H]1CCCCO[C@H](CN(C)C(=O)Nc2cccc3ccccc23)[C@@H](C)CN([C@@H](C)CO)C(=O)c2cc(NS(=O)(=O)c3ccccc3)ccc2O1	-	.	-	-87.8
O=C(C[C@H]1C[C@H]2c3cc(NC(=O)Cc4ccncc4)ccc3O[C@H]2[C@H](CO)O1)NCc1ccccc1	-	-	-	-89
COc1cccc(CN2CC3(CCN(Cc4ccccn4)CC3)c3c([nH]c4cc(OC)ccc34)[C@@H]2CO)c1	-	.	.	-89
C[C@@H]1CCCCO[C@@H](CN(C)C(=O)Nc2ccc(C(F)(F)F)cc2)[C@@H](C)CN([C@H](C)CO)C(=O)c2cc(NS(=O)(=O)c3ccc(Cl)cc3)ccc2O1	.	-	.	-
C[C@@H]1CN([C@H](C)CO)C(=O)c2cc(NC(=O)Cc3ccccc3)ccc2O[C@@H](C)CCCCO[C@@H]1CN(C)Cc1ccc(Cl)c(Cl)c1	-	-	.	-
COc1ccc(-c2ccc([C@@H]3[C@@H](C#N)N(C(=O)NC4CCCC4)[C@H]3CO)cc2)cc1	-	-	.	-
C[C@H](CO)N1C[C@H](C)[C@@H](CN(C)S(=O)(=O)c2ccccc2F)Oc2cc(-c3ccccc3)ccc2S1(=O)=O	-	-	-	-
N#C[C@H]1[C@H](c2ccc(C#CC3CCCCC3)cc2)[C@@H](CO)N1C(=O)Nc1ccc(F)cc1	-	.	.	-86
C[C@H](CO)N1C[C@H](C)[C@@H](CN(C)Cc2ccncc2)Oc2c(NC(=O)c3nc4ccccc4s3)cccc2C1=O	-	.	35.4	-
COc1cccc(C#Cc2ccc([C@H]3[C@@H](CO)N(C(=O)C4CCCC4)[C@H]3C#N)cc2)c1	-	.	.	-93.5
COc1ccc(NC(=O)CN(C)S(=O)(=O)c2ccc(C)cc2)cc1OC	.	.	-	.
Cc1ccc(-c2ccc3c(c2)O[C@H](CN(C)C(=O)NC(C)C)[C@@H](C)CN([C@H](C)CO)S3(=O)=O)cc1	-	-	-	-
Cc1ccc(C)c(NC(=O)CSc2cc(C)c3ccccc3n2)c1	.	.	-	.
O=C(NC1CCC1)[C@@H]1[C@@H](CO)[C@@H]2Cn3c(ccc(-c4cncnc4)c3=O)[C@@H]2N1C(=O)NC1CCCC1	-	-	.	-
C[C@@H]1CN([C@@H](C)CO)S(=O)(=O)c2ccc(C#CCN(C)C)cc2O[C@H]1CN(C)CC1CCCC1	-	-	-	-83
Cc1noc(C)c1S(=O)(=O)Nc1ccc2c(c1)C(=O)N([C@H](C)CO)C[C@@H](C)[C@@H](CN(C)S(=O)(=O)c1ccc(Cl)cc1)OCCCC[C@H](C)O2	-	-	-	-88.4
O=C(C[C@@H]1CC[C@@H]2[C@H](COC[C@@H](O)CN2C(=O)Nc2ccc(Cl)c(Cl)c2)O1)NCc1ccc(Cl)cc1	-	-	.	-
C[C@@H]1CN([C@H](C)CO)S(=O)(=O)c2ccc(C#Cc3ccc(F)cc3)cc2O[C@H]1CN(C)C(=O)c1ccccn1	-	-	.	-
Cc1cc2ncc(-c3ccn(S(=O)(=O)c4ccc(Cl)cc4)c3)nc2cc1C	.	.	-	.
C[C@@H]1CN([C@H](C)CO)C(=O)c2cccc(NC(=O)c3cnccn3)c2O[C@H]1CN(C)Cc1ccc(C(=O)Nc2ccccc2N)cc1	-	.	.	-91
C[C@H](CO)N1C[C@H](C)[C@@H](CN(C)C(=O)Nc2ccc3c(c2)OCO3)Oc2ccc(NC(=O)Nc3ccccc3)cc2CC1=O	-	-	-	-83.3
COc1cccc(C(=O)Nc2ccc3c(c2)C(=O)N(C)C[C@@H](OC)[C@H](C)CN[C@@H](C)CO3)c1	-	-	-	-
Cc1c(NC(=O)COc2ccc(Br)cc2)cccc1-c1nc2cc(Cl)ccc2o1	.	.	-	.
C[C@H]1CN([C@@H](C)CO)C(=O)c2cccc(NC(=O)c3nc4ccccc4s3)c2O[C@H]1CN(C)Cc1ccc(C(=O)Nc2ccccc2N)cc1	-	97.2	.	-91.2
COc1ccc(NC(=O)Nc2ccc3c(c2)C(=O)N([C@H](C)CO)C[C@H](C)[C@H](CN(C)Cc2ccc(C(F)(F)F)cc2)OCCCC[C@@H](C)O3)cc1	-	-	.	-
SMILES	GASC1 inh	Tcruzi prolif	IDH1 mut inh	Pf Dd2 growth
CCCNC(=O)C[C@@H]1C[C@H]2c3cc(NC(=O)CC4CC4)ccc3O[C@H]2[C@@H](CO)O1	-	-	-	-
CC(C)NC[C@@H]1[C@@H](c2ccc(C3=CCCCC3)cc2)[C@@H](CO)N1C(=O)CC1CC1	.	.	.	-83
COc1ccc(S(=O)(=O)Nc2ccc3c(c2)C(=O)N([C@@H](C)CO)C[C@@H](C)[C@@H](CN(C)S(=O)(=O)c2ccc(Cl)cc2)OCCCC[C@H](C)O3)cc1	-	-	.	-84.9
COc1ccc2c3c([nH]c2c1)[C@@H](CO)N(Cc1cc(F)ccc1F)CC31CCN(C(C)=O)CC1	-	.	.	-83
Cc1ccc(S(=O)(=O)Nc2ccc3c(c2)CC(=O)N([C@H](C)CO)C[C@H](C)[C@@H](CN(C)Cc2ccc(C(=O)Nc4ccccc4N)cc2)O3)cc1	-	.	-	-85
C[C@@H]1CN([C@H](C)CO)C(=O)Cc2cc(N(C)C)ccc2O[C@@H]1CN(C)Cc1ccc2c(c1)OCO2	-	-	-	-
C[C@H]1CN([C@@H](C)CO)S(=O)(=O)c2ccc(C#Cc3ccccn3)cc2O[C@H]1CN(C)C	-	.	-	-
C[C@H]1CCCCO[C@@H](CN(C)CC2CCCCC2)[C@@H](C)CN([C@@H](C)CO)C(=O)c2cc(NC(=O)Nc3ccccc3)ccc2O1	-	-	-	-83
N#C[C@@H]1[C@H](c2ccc(C#CC3CCCCC3)cc2)[C@H](CO)N1C(=O)Nc1ccc(F)cc1	-	.	.	-88
CC(=O)N1CC(=O)N2[C@@H](CO)[C@H](c3ccc(-c4ccc(C)cc4)cc3)[C@@H]2C1	-	.	.	-
O=C(C[C@@H]1CC[C@H](NS(=O)(=O)c2ccc(F)cc2)[C@@H](CO)O1)NCc1ccc(Cl)c(Cl)c1	-	-	-	-
COC(=O)CCCCCCC(=O)N/N=C/c1cc(O)ccc1O	.	.	52.8	.
C[C@H]1CCCCO[C@H](CN(C)CC2CCCCC2)[C@@H](C)CN([C@@H](C)CO)C(=O)c2cc(NC(=O)Nc3cccc4ccccc34)ccc2O1	-	-	.	-85
Cc1noc(C)c1NC(=O)Nc1ccc2c(c1)C(=O)N(C)[C@@H]1CC[C@H](CC(=O)N[C@@H]3CCN(Cc4ccccc4)C3)O[C@H]1CO2	-	-	.	-
O=C(c1ccc(F)cc1)N1C[C@@H]2N[C@H](C1)C2c1ccc(/C=C/c2ccccc2)cc1 (some centres not stated)	-	.	.	-
N#C[C@H]1[C@@H](c2ccc(C#CCC3CCCC3)cc2)[C@H](CO)N1C(=O)c1ccccn1	-	101	.	-
O=C(C[C@H]1CC[C@@H]2[C@H](COC[C@@H](O)CN2Cc2cccc(F)c2)O1)NCCc1ccncc1	-	-	.	-
COc1ccc2c3c([nH]c2c1)[C@@H](CO)N(C(=O)c1ccncc1)CC31CCN(Cc2cccnc2)CC1	-	.	.	-
Cc1ccc(S(=O)(=O)Nc2ccc3c(c2)CC(=O)N([C@@H](C)CO)C[C@@H](C)[C@@H](CN(C)Cc2ccc(C(=O)Nc4ccccc4N)cc2)O3)cc1	-	-	-	-88
COc1ccc(C#Cc2ccc3c(c2)[C@@H]2[C@@H](CCN2C(=O)C2CC2)[C@H](CO)N3)cc1	-	.	.	-89.5
